Results: ChEMBL document CHEMBL1123710, “Molecular structure of the dihydropyridazinone cardiotonic 1,3-dihydro-3,3-dimethyl-5-(1,4,5,6-tetrahydro-6-oxo-pyridazinyl)- 2H-indol-2-one, a potent inhibitor of cyclic AMP phosphodiesterase” (1987)

Tests used:
Canis familiaris [1] = assay: Percent decrease in mean arterial blood pressure (MAP) was determined in anesthetized dogs; type: functional, Canis lupus familiaris
How it was run: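 Femoral arterial pressure in anesthetized dogs via heparin-filled catheter and pressure transducer; baseline MAP 99 ± 3 mmHg. Escalating iv doses via femoral vein every 5 min, peak responses taken. Value is percent change in mean arterial pressure at the inotropic ED50 dose.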

Canis familiaris [2] = assay: Myocardial contractility was determined after intravenous administration in phenobarbital anesthetized dogs (n=4).; type: functional; conditions: Canis lupus familiaris, Myocardium
How it was run: (§1)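 Dogs under anesthesia; Walton-Brodie strain-gauge arch sutured to right ventricle, tension set at 50 g. Increasing iv doses via femoral vein at 5-min intervals, peak responses recorded; vehicle injections tested. Inotropic ED50 by linear regression, mean ± SEM. Preload/afterload independence confirmed with dextran bolus and aortic compression.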

Canis familiaris [3] = assay: Percent increase in heart rate (HR) in anesthetized dogs was determined; type: functional, Canis lupus familiaris
Canis familiaris [4] = assay: Myocardial contractility was determined after intravenous administration in phenobarbital-anesthetized dogs (n=4).; type: functional; conditions: Canis lupus familiaris, Myocardium; how it was run: as §1
Canis familiaris [5] = assay: Myocardial contractility was determined after intravenous administration in phenobarbital-anesthetized dogs; type: functional; conditions: Canis lupus familiaris, Myocardium; how it was run: as §1

SMILES | Decrease (Canis familiaris [1]) [%] | ED50 (Canis familiaris [2]) [µg/kg] | Increase (Canis familiaris [3]) [%] | ED50 (Canis familiaris [4]) [µg/kg] | ED50 (Canis familiaris [5]) [µg/kg]
Cc1cc(O)nnc1-c1ccc2c(c1)C(C)(C)C(=O)N2 | 20 | 32.6 | 15 |  | 
CC1CC(=O)NN=C1c1ccc2c(c1)C(C)(C)C(=O)N2 (configuration not stated) | 31 |  | 20 | 3.6 | 
CC1(C)C(=O)Nc2ccc(-c3ccc(O)nn3)cc21 | 18 |  | 24 |  | 7.4
CC1(C)C(=O)Nc2ccc(C3=NNC(=O)CC3)cc21 [INDOLIDAN] | 15 |  | 12 | 6.8 | 
